The record followed here is ChEMBL document CHEMBL1773055, “A chemotype that inhibits three unrelated pathogenic targets: the botulinum neurotoxin serotype A light chain, P. falciparum malaria, and the Ebola filovirus” (J Med Chem, 2011).

Where only a bound is given, the exact number is not on record here.

Data set [1] deals with Botulinum neurotoxin type A (Clostridium botulinum) (UniProt P0DPI0). Kind of data set: Inhibition of clostridium botulinum Botulinum neurotoxin type A light chain at 20 uM. Summed up: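 Recombinant BoNT/A LC and peptide substrate were incubated in 40 mM HEPES–0.05% Tween pH 7.3 with 0.5 mg/ml BSA and 50 μM excess ZnCl2 at 37°C, with compound at 20 μM. Reactions were quenched with TFA, and substrate hydrolysis was quantified by reverse-phase HPLC peak areas. Percent inhibition was measured in duplicate.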
Sequence of Botulinum neurotoxin type A (Clostridium botulinum) (P0DPI0 2-448 limits assumed): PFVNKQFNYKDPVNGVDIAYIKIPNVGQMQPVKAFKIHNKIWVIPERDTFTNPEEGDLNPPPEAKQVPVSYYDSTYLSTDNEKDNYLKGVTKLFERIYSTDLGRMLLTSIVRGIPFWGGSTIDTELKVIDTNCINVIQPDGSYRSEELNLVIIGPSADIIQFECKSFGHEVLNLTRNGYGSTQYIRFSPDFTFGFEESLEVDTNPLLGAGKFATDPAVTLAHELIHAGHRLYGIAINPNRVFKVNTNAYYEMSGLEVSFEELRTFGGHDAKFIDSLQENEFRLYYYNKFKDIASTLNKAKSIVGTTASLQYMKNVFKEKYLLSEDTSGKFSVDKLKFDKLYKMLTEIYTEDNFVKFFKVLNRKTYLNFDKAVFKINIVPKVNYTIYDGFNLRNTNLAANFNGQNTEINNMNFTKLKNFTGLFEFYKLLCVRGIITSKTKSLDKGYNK

The subject of data set [2] is Plasmodium falciparum. Kind of data set: Antimalarial activity against Plasmodium falciparum D6. Format: functional, organism-based.
The test system of data set [3] is Plasmodium falciparum. Kind of data set: Resistance index, ratio of IC50 for Plasmodium falciparum C235 to IC50 for Plasmodium falciparum D6. The format is functional.
Data set [4] deals with Plasmodium falciparum. Kind of data set: Resistance index, ratio of IC50 for Plasmodium falciparum W2 to IC50 for Plasmodium falciparum D6. Format: functional. Summed up:
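P. falciparum clones D6 (CQ/MFQ-susceptible, Sierra I/UNC), W2 (CQ-resistant, MFQ-susceptible, Indochina I) and TM91C235 (CQ- and MFQ-resistant, South-East Asian) were tested in a modified Desjardins in vitro susceptibility screen, giving IC50 and IC90. Resistance index is IC50 of the resistant strain divided by IC50 against D6 (W2/D6, C235/D6).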

For data set [5], the system named is Plasmodium falciparum. Kind of data set: Antimalarial activity against Plasmodium falciparum W2. Format: functional, organism-based.
Data set [6] concerns Plasmodium falciparum. Kind of data set: Antimalarial activity against Plasmodium falciparum C235. The format is functional, organism-based.
In data set [7] the test system is Vero. Kind of data set: Cytotoxicity against african green monkey Vero 76 cells at 20 uM. The format is cell-based. The conditions noted are these: chlorocebus sabaeus.
For data set [8], the system named is Ebolavirus. Kind of data set: Antiviral activity against Zaire ebolavirus expressing enhanced GFP in Vero 76 cells at 20 uM after 48 hrs by standard Plaque assay. Format: functional. The following applies: Orthoebolavirus.
Data set [9] concerns Ebolavirus. Kind of data set: Antiviral activity against Zaire ebolavirus expressing enhanced GFP in Vero 76 cells after 48 hrs by standard Plaque assay. Format: functional, cell-based. The following applies: Orthoebolavirus.

What is called inhibition is the relative decrease from the control value, in per cent. In general, IC50 refers to the concentration that gives 50% inhibition. What is called IC90 is the point of the concentration-response curve where the effect stands at 90%.

Consider `Cc1cc(NCCCN)c2ccc3c(ccc4c(NCCCN)cc(C)nc43)c2n1.Cl`, for which the inhibition in [1] amounted to 70%. The IC50 in data set [2] was 708 nM; in [5] it was 1700 nM; in data set [6], 2030 nM. Besides, the IC90 amounted to 1010 nM in [2], 3260 nM in [5] and 3050 nM in [6]. The “Ratio IC50” value in [3] came to 2.87; in data set [4], 2.4.
`Cc1cc(NCCCN2CCCC2)c2ccc3c(ccc4c(NCCCN5CCCC5)cc(C)nc43)c2n1.Cl` registered an inhibition in data set [1] of 73.5%. The figures for the IC50 in data set [2], in data set [5] and in data set [6] were 14.8 nM, 7.75 nM and 34.3 nM, respectively. For the same compound, the figures for the IC90 in data set [2], in [5] and in data set [6] were 39.4 nM, 25.4 nM and 95.2 nM, respectively. In addition, the “Ratio IC50” value in data set [3] was 2.31; in data set [4], 0.52.
Consider `Cc1cc(NCCCN2CCCCC2)c2ccc3c(ccc4c(NCCCN5CCCCC5)cc(C)nc43)c2n1.Cl`, for which the Activity in data set [7] is listed as < 20%. Further, the inhibition in [1] was 66.1%. In addition, the IC50 is 9.26 nM in data set [2], 5000 nM in data set [9], 6.98 nM in data set [5] and 24.8 nM in data set [6]. For the same compound, the IC90 in [2] worked out at 17.4 nM; in data set [5], 22.5 nM; in data set [6] it was 41.2 nM. Further, in data set [8], the inhibition at 20 µM was found to be 100%. Moreover, the “Ratio IC50” value in data set [3] is 2.68; in [4], 0.75.
On to `C[C@@H]1CC[C@H]2[C@@H](C)C(=O)O[C@@H]3O[C@@]4(C)CC[C@@H]1[C@]32OO4` [ARTEMISININ], for which the IC50 in data set [2] amounted to 9 nM; in [5] it was 6.7 nM; in data set [6], 13 nM. The IC90 in data set [2] is 12.8 nM; in data set [5], 11.5 nM; in data set [6], 17.4 nM.
In the case of `Cc1cc(NCCCCN)c2ccc3c(ccc4c(NCCCCN)cc(C)nc43)c2n1`, the inhibition in [1] amounted to 72.2%.
`CCN(CC)CCCNc1cc(C)nc2c1ccc1c2ccc2c(NCCCN(CC)CC)cc(C)nc21.Cl` displayed an inhibition in data set [1] of 64.7%. For the same compound, the figures for the IC50 in [2], in [5] and in data set [6] were 30 nM, 8.65 nM and 66.5 nM, respectively. Further, the IC90 came to 49.5 nM in data set [2], 46.7 nM in data set [5] and 286 nM in data set [6]. The results for the “Ratio IC50” value in [3] and in data set [4] were 2.22 and 0.29, respectively.
In the case of `Cc1cc(NCCN(C)C)c2ccc3c(ccc4c(NCCN(C)C)cc(C)nc43)c2n1.Cl`, the inhibition in data set [1] turned out to be 57%. Further, the IC90 came out at 20.8 nM in data set [2], 31.2 nM in data set [5] and 26 nM in [6]. In addition, the “Ratio IC50” value in [3] is 0.98; in data set [4] it was 0.59. Also, the IC50 in [5] turned out to be 9.19 nM; in [6], 15.3 nM.
With `CCN(CC)CCCC(C)Nc1ccnc2cc(Cl)ccc12` (stereo not given) [CHLOROQUINE], the IC90 worked out at 16.1 nM in data set [2], 698 nM in [5] and 373 nM in [6].
Regarding `Cc1cc(NCCCN(C)C)c2ccc3c(ccc4c(NCCCN(C)C)cc(C)nc43)c2n1.Cl`, in data set [1], the inhibition came to 68.9%. The IC50 in [2] is 103 nM; in [5], 353 nM; in data set [6] it was 54.8 nM. Moreover, the IC90 in [2] was 210 nM; in data set [5], 709 nM; in data set [6], 699 nM. Also, the “Ratio IC50” value in data set [3] stood at 0.53; in data set [4], 3.41.
As for `Cc1cc(NCCN2CCCCC2)c2ccc3c(ccc4c(NCCN5CCCCC5)cc(C)nc43)c2n1.Cl`, the inhibition in data set [1] turned out to be 63.4%. For the same compound, the IC50 in data set [2] worked out at 8.79 nM; in [5], 5.5 nM; in data set [6] it was 10.6 nM. Further, the 90% effect concentration (IC90) in [2] was 13.2 nM; in [5], 15.4 nM; in data set [6], 14.9 nM. The “Ratio IC50” value in data set [3] was 1.2; in data set [4], 0.62.
